The species entered for data set [1] is Homo sapiens. As to the kind of experiment: Selectivity ratio of IC50 for human SGLT1 to IC50 for human SGLT2.
Data set [2] concerns the target T1, Sodium/glucose cotransporter 2 (Homo sapiens, UniProt P31639).
T1 sequence (P31639 whole entry): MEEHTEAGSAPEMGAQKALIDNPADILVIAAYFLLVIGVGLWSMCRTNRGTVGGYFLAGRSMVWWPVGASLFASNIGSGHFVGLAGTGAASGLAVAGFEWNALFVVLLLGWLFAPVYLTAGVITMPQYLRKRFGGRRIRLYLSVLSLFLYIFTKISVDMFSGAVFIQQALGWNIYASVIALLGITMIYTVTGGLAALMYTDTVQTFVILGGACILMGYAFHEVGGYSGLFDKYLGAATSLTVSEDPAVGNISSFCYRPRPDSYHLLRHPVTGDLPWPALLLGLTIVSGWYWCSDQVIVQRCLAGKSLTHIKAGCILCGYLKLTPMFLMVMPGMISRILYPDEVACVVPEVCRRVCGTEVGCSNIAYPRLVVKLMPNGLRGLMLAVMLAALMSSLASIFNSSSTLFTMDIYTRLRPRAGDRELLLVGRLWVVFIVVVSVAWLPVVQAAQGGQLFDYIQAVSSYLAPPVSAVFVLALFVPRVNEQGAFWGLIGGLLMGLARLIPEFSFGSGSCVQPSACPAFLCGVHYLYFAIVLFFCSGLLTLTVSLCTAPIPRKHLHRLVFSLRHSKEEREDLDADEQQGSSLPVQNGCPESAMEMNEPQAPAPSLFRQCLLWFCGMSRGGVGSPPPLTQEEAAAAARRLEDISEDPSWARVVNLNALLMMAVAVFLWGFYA
As to the kind of experiment: Inhibition of human SGLT2 expressed in CHO cells assessed as [14C]-methyl-alpha-D-glucopyranoside accumulation. In kind it is cell-based.

Data set [3] in a line: Cmax in Sprague-Dawley rat at 3 mg/kg, po. In kind it is ADME, organism-based. Further details: dose 3 mg/kg, route oral. As to conditions: in vivo. The procedure, abridged: (§1)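 Male Sprague–Dawley rats, bought at 5–7 weeks of age. A single 1.0 mg/kg intravenous dose or a single 3 mg/kg oral dose was given. Plasma pharmacokinetic parameters were derived: T1/2, CLtot, Vdss, Cmax, Tmax, AUC(0–inf) and oral bioavailability F.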

The nature of data set [4]: AUC (0 to infinity) in Sprague-Dawley rat at 1 mg/kg, iv. In kind it is ADME, organism-based. Also on record: time infinity, dose 1 mg/kg, route intravenous. As to conditions: plasma. The procedure, abridged: as §1
Data set [5] relates to Mus musculus. As to the kind of experiment: Antihyperglycemic activity in po dosed KK/Ay type-2 diabetic mouse model assessed as increase in urinary glucose excretion measured over 24 hrs. In kind it is functional, organism-based. As to conditions: Urine.
Data set [6] is described as follows: Oral bioavailability in Sprague-Dawley rat at 3 mg/kg. The note with it: in vivo. In kind it is ADME, organism-based. The essentials:
as §1

For data set [7], the system named is Mus musculus. As to the kind of experiment: Antihyperglycemic activity in KK/Ay type-2 diabetic mouse model assessed as increase in urinary glucose excretion at => 0.3 mg/kg, po measured over 12 hrs. In kind it is functional, organism-based. Further details: dose 0.3 mg/kg. The note with it: Urine.
Data set [8] can be described thus: Ratio of drug level in kidney to plasma in Sprague-Dawley rat at 1 mg/kg, iv and 3 mg/kg, po. In kind it is ADME, organism-based. The procedure, abridged:
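Male Sprague–Dawley rats received a single 1.0 mg/kg iv or a single 3 mg/kg oral dose. Drug concentration in kidney was compared with that in plasma.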

The subject of data set [9] is Rattus norvegicus. As to the kind of experiment: Volume of distribution at steady state in Sprague-Dawley rat at 1 mg/kg, iv. In kind it is ADME, organism-based. The note with it: in vivo. Also on record: dose 1 mg/kg, route intravenous. The essentials:
as §1

A short description of data set [10]: Half life in Sprague-Dawley rat at 3 mg/kg, po. In kind it is ADME, organism-based. As to conditions: in vivo. Also on record: dose 3 mg/kg, route oral. The procedure, abridged:
as §1

Data set [11] is described as follows: Tmax in Sprague-Dawley rat at 3 mg/kg, po. In kind it is ADME, organism-based. Also on record: dose 3 mg/kg, route oral. As to conditions: in vivo. The procedure, abridged: as §1
In data set [12] the test system is Rattus norvegicus. As to the kind of experiment: Antihyperglycemic activity in streptozotocin-induced type-1 diabetes mellitus rat model assessed as reduction of blood glucose level at 0.1 to 3 mg/kg, po measured for 8 hrs.
Data set [13] can be described thus: Half life in Sprague-Dawley rat at 1 mg/kg, iv. Further details: dose 1 mg/kg, route intravenous. The note with it: in vivo. In kind it is ADME, organism-based. The procedure, abridged:
as §1

The test system of data set [14] is Mus musculus. As to the kind of experiment: Antihyperglycemic activity in KK/Ay type-2 diabetic mouse model assessed as reduction of blood glucose level at 3 mg/kg, po measured for 8 hrs relative to vehicle-treated control. In kind it is functional. Further details: scale not given: the % may be the effect or the level left. The essentials: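 KK/Ay mice in the fed condition were given a single oral dose (0.1–3 mg/kg). Blood glucose was followed over time, and suppression of glucose AUC was calculated relative to vehicle. Mean ± SEM, 6 animals per group.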

Calls of active or inactive are those of the source. No cut-off for these calls is given here.

With `OC[C@H]1O[C@@H](c2cccc(Cc3cc4cccccc-4c3Cc3ccccc3)c2)[C@H](O)[C@@H](O)[C@@H]1O`, the Ratio IC50 in data set [1] was greater than 10. In addition, the IC50 in [2] stood at 970 nM.

`COc1ccc([C@@H]2O[C@H](CO)[C@@H](O)[C@H](O)[C@H]2O)cc1Cc1cc2cccccc-2c1`: the Ratio IC50 in data set [1] stood at 35. Further, the concentration for half-maximal inhibition (IC50) in data set [2] was 17 nM.

With `CC(=O)c1c(Cc2cccc([C@@H]3O[C@H](CO)[C@@H](O)[C@H](O)[C@H]3O)c2)cc2cccccc1-2`, the Ratio IC50 in data set [1] is greater than 0.8. Moreover, the IC50 in data set [2] came to 12000 nM.

With `OC[C@H]1O[C@@H](c2cccc(Cc3cc4cccccc-4c3)c2)[C@H](O)[C@@H](O)[C@@H]1O`, the Ratio IC50 in [1] was 590.

For the molecule `COc1ccc(Cc2cc3cccccc-3c2)cc1[C@@H]1O[C@H](CO)[C@@H](O)[C@H](O)[C@H]1O`, the Ratio IC50 in data set [1] is 2100.

On to `CCc1c(Cc2cccc([C@@H]3O[C@H](CO)[C@@H](O)[C@H](O)[C@H]3O)c2)cc2cccccc1-2`, for which, in data set [1], the Ratio IC50 is greater than 1.9. For the same molecule, the IC50 in [2] was 5200 nM.

Consider `OC[C@H]1O[C@@H](c2ccc(Cl)c(Cc3cc4cccccc-4c3)c2)[C@H](O)[C@@H](O)[C@@H]1O`, for which the Ratio IC50 in [1] stood at 140. In addition, the IC50 in data set [2] is 7.9 nM.

As to `OC[C@H]1O[C@@H](c2cccc(Cc3ccc4cccc-4cc3)c2)[C@H](O)[C@@H](O)[C@@H]1O`, in [1], the Ratio IC50 was 230.

Regarding `OC[C@H]1O[C@@H](c2ccc(F)c(Cc3cc4cccccc-4c3)c2)[C@H](O)[C@@H](O)[C@@H]1O`, the Ratio IC50 in data set [1] stood at 610. Further, the 50% inhibitory concentration (IC50) in [2] stood at 14 nM.

In turn, `OC[C@H]1O[C@@H](c2cc(Cc3cc4cccccc-4c3)ccc2O)[C@H](O)[C@@H](O)[C@@H]1O` [YM-543 FREE ACID] registered a maximum concentration (Cmax) in data set [3] of 101 ng/mL. For the same molecule, the area under the curve AUC(0-inf) in data set [4] was found to be 403 ng·h/mL. In [1], the Ratio IC50 is 280. Also, the Activity entry is “Dose-dependent effect” in data set [5] and 56% in data set [14]. For the same molecule, in data set [6], the bioavailability was 29%. Besides, the outcome in data set [7] and in data set [12] was Active. Also, the Kp in [8] was 23. For the same molecule, the Vdss in data set [9] worked out at 3.36 L/kg. The half-life in data set [10] was 78 min; in data set [13] it was 54 min. The Tmax in data set [11] is 30 min.

For `OC[C@H]1O[C@@H](c2cc(Cc3cc4cccccc-4c3)ccc2F)[C@H](O)[C@@H](O)[C@@H]1O`, the Ratio IC50 in data set [1] came to 123. Also, the IC50 in [2] is 39 nM.

For the molecule `Cc1cc(Cc2cccc([C@@H]3O[C@H](CO)[C@@H](O)[C@H](O)[C@H]3O)c2)c2cccccc1-2`, the 50% inhibitory concentration (IC50) in [2] was 44000 nM.

On to `OC[C@H]1O[C@@H](c2cc(Cc3cc4cccccc-4c3)ccc2Cl)[C@H](O)[C@@H](O)[C@@H]1O`, for which, in [1], the Ratio IC50 turned out to be 200. Further, the IC50 in data set [2] is 70 nM.

The values above are taken from ChEMBL document CHEMBL2396571, “Synthesis and biological evaluation of C-glucosides with azulene rings as selective SGLT2 inhibitors for the treatment of type 2 diabetes mellitus: discovery of YM543” (Bioorg Med Chem, 2013).
